Here are results for 92 molecules from PubChem BioAssay AID504383 (The Scripps Research Institute Molecular Screening Center, 2011).

Hit rate of the full screen: of about 2,500 compounds, about 1,200 (48%) were called active.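 Rule for the calls: active = mean activation above the low control average plus 3 SD, as set in the primary screen (cut at about 12% in these data); inactive = the rest.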 The set was probably picked from earlier hits. Some of the results follow.

The target of this test is Troponin I, cardiac muscle (Homo sapiens) + Troponin T, cardiac muscle (Homo sapiens) + Troponin C, slow skeletal and cardiac muscles (Homo sapiens) (UniProt P19429+P45379+P63316). The test can be described thus: calcium sensitizers of cardiac thin filaments – biochemical, IANBD-TnC fluorescence, triplicate, confirmation (AID 504383).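 Note: 0% = DMSO at 0.472 mM calcium and 100% = DMSO at 2.9 mM calcium.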 The settings on record: IANBD-labeled cardiac RTF, Ca2+ sensitivity fluorescence, at 7.2 µM, stronger effect = higher value, tested at EC20 calcium, 0.472 mM. A digest of the protocol:
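Assay system: labelled regulated thin filaments / Timing: 15 min at 25 °C / Detection: fluorescence intensity of labelled filaments / Measure: fluorescence gain scaled between EC20 and EC100 calcium controls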
For the molecule `CCN(CC)c1ccc(/C=C2\C(=O)NC(=S)N(C)C2=O)o1`, the activation is 25.4% (active).

As for `COCCOC(=O)c1c(N)n(Cc2ccco2)c2nc3ccccc3nc12`, the activation is 8.08% (inactive).

As for `COc1ccc(-n2c(O)c(/C=C/C=Nc3ccccc3)c(=O)[nH]c2=O)cc1`, the activation is 5.05% (inactive).

On to `CCN(CC)c1ccc(N=Cc2c(O)n(Cc3ccco3)c(=O)[nH]c2=O)cc1`, for which the activation was 5.39% (inactive).

With `COc1ccc(CC(=O)N2CCN(C)CC2)cc1OC`, the activation is 13.3% (active).

For the molecule `CN1C(=O)C(=Cc2ccc(N3CCOCC3)o2)C(=O)N(C)C1=O`, the activation was 50.2% (active).

For `C=CCN1C(=O)/C(=C/c2ccc(N3CCOCC3)o2)C(=O)NC1=S`, the activation was 29.1% (active).

With `CCn1c(O)c(C=Nc2ccc(N3CCOCC3)cc2)c(=O)n(CC)c1=S`, the activation is 88.4% (active).

In the case of `Cc1ccc(N2C(=O)NC(=O)/C(=C\c3ccoc3)C2=O)cc1`, the activation is 4.43% (inactive).

Consider `CCCc1cc(=O)oc2cc(OCC(=O)N3C[C@H]4C[C@@H](C3)c3cccc(=O)n3C4)ccc12`, for which the activation is 113% (active).

In the case of `Cc1cc(N(CCCl)CCCl)ccc1C=Cc1ccncn1`, the activation was 17.4% (active).

Regarding `COc1ccc(CN2C(=O)NC(=O)/C(=C/c3ccoc3)C2=O)cc1`, the activation was 10.9% (inactive).

Turning to `CCN(CC)c1ccc(/C=C2\C(=O)NC(=S)N(c3ccc(OC)cc3OC)C2=O)o1`, the activation is 8.36% (inactive).

For the molecule `Cc1cc(N2CCCC2)ccc1C=C(C#N)C#N`, the activation was 95.7% (active).

Regarding `N#CC(C#N)=Cc1ccc(C=C(C#N)C#N)cc1`, the activation was 1.09% (inactive).

With `FC(F)(F)c1ccc2c(c1)nnn2C1CCN(Cc2nnnn2Cc2ccccc2)CC1`, the activation was 4.26% (inactive).

Consider `Cc1ccccc1N1C(=O)NC(=O)/C(=C/c2ccc(N3CCOCC3)o2)C1=O`, for which the activation is 42.7% (active).

Regarding `COc1ccc(N2C(=O)/C(=C/c3ccc(N(C)C)o3)C(=O)NC2=S)cc1`, the activation was 338% (active).

For `CCN(CC)c1ccc(C=C2C(=O)N(C)C(=S)N(C)C2=O)o1`, the activation was 8.61% (inactive).

For the molecule `Cc1ccc(/C=C2/Sc3ccc(C(=O)N4CCC5(CC4)OCCO5)cc3NC2=O)cc1`, the activation was 106% (active).

As to `CCCCC(=O)N/N=C/c1c(O)n(CC)c(=S)n(CC)c1=O`, the activation is 4.35% (inactive).

As to `Cc1cccc(N2C(=O)/C(=C/c3ccc(N4CCN(C)CC4)o3)C(=O)NC2=S)c1C`, the activation is 16.4% (active).

As for `COc1cc(/C=C2/C(=O)NC(=O)N(c3ccc(C)cc3)C2=O)cc(OC)c1OC`, the activation is 6.29% (inactive).

Take `CCN(CC)CCCOC(=O)C(OC(C)C)(c1ccccc1)c1ccccc1`: the activation was 57.9% (active).

On to `Cc1cc(C)c(Cn2c(C(=O)O)c(C=O)c3ccccc32)c(C)c1`, for which the activation is 10.3% (inactive).

`O=c1[nH]c(O)c(C=Nc2ccccc2Oc2ccccc2)c(=O)[nH]1`: the activation is 10.2% (inactive).

Consider `C/C(=N\N1CCCCC1c1cccnc1)c1c(O)n(C2CCCCC2)c(=S)[nH]c1=O` (configuration not stated), for which the activation is 68.2% (active).

In the case of `O=C1NC(=O)N(c2ccc3c(c2)OCO3)C(=O)/C1=C/c1ccc(N2CCCC2)o1`, the activation is 3.64% (inactive).

Regarding `OC12CCCCC1C(c1ccccc1)NCC2` (configuration not stated), the activation is 7.25% (inactive).

Take `O=c1[nH]c(=O)n(-c2ccccc2)c(O)c1/C=C/C=Nc1ccccc1`: the activation was 8.9% (inactive).

Turning to `O=C1NC(=O)N(c2cccc(Cl)c2)C(=O)/C1=C\c1ccc(Sc2nc3ccccc3[nH]2)o1`, the activation is 11.5% (inactive).

On to `CCCc1cc(=O)oc2cc(OCC(=O)N3CCC(C(=O)O)(c4ccccc4)CC3)ccc12`, for which the activation is 10.7% (inactive).

With `Nc1c(C(=O)NCC2CCCO2)c2nc3ccccc3nc2n1Cc1ccco1` (configuration not stated), the activation is 1930% (active).

Regarding `N#CC(C#N)=Cc1ccc(-c2ccccc2F)o1`, the activation is 45.7% (active).

Take `CN1C(=O)/C(=C/c2ccc(N3CCCCCC3)o2)C(=O)NC1=S`: the activation was 39% (active).

Regarding `O=c1[nH]c(=S)n(-c2ccccc2Cl)c(O)c1C=NCCN1CCNCC1`, the activation was 1670% (active).

For the molecule `CCOc1ccc(N2C(=O)NC(=O)/C(=C\c3ccc(N4CCCCC4)o3)C2=O)cc1`, the activation is 154% (active).

As for `Cc1ccc(-n2c(O)c(C=NCC3CCCO3)c(=O)[nH]c2=O)c(C)c1` (configuration not stated), the activation was 7.57% (inactive).

As to `O=c1[nH]c(=O)n(C2CCCCC2)c(O)c1/C=C/C=Nc1ccccc1`, the activation was 12.3% (active).

Take `O=C1NC(=O)N(Cc2ccccc2)C(=O)/C1=C\N1CCCc2ccccc21`: the activation was 3.9% (inactive).

As for `Cn1c(O)c(/C=C/C=Nc2ccccc2)c(=O)n(C)c1=O`, the activation is 9.76% (inactive).

Regarding `COC(=O)C1=C(c2cccc(OC)c2OC)C[C@@H]2CC[C@H]1N2C(=O)NCc1ccco1`, the activation was 13.3% (active).

Take `COc1ccc(N2C(=O)NC(=O)/C(=C\c3cn(C)c4ccccc34)C2=O)cc1`: the activation was 3.56% (inactive).

For `O=c1[nH]c(=O)n(Cc2ccc(F)cc2)c(O)c1/C=N/Nc1ccccc1`, the activation is 107% (active).

Take `CN1Cc2c(c(C#N)c(N)n(C)c2=S)CC1(C)C`: the activation is 4.38% (inactive).

As to `CN1C(=O)C(=Cc2sc(=O)n(-c3ccccc3)c2N2CCCCC2)C(=O)N(C)C1=O`, the activation is 3.11% (inactive).

With `COc1cccc2c1C(=O)c1c(O)c3c(c(O)c1C2=O)CC(O)(C(C)=NO)CC3OC1CC(N)C(O)C(C)O1` (configuration not stated), the activation was 4.26% (inactive).

Turning to `Cc1ccccc1N1C(=O)NC(=O)/C(=C\c2cc(Br)c(N3CCOCC3)o2)C1=O`, the activation is 11% (inactive).

For `COc1ccc2c3c([nH]c2c1)C(C)=NCC3`, the activation is 9.9% (inactive).

Regarding `CCCCN1C(=O)NC(=O)C2(Cc3ccccc3N3CCOCC32)C1=O` (configuration not stated), the activation is 4.27% (inactive).

`CN1C(=O)/C(=C\c2ccc(N3CCCCC3)o2)C(=O)NC1=S`: the activation is 8.33% (inactive).

Regarding `Cc1cc(Cl)ccc1C(=O)C1CCCN(C2CCSCC2)C1` (configuration not stated), the activation is 2.78% (inactive).

As to `O=C1NC(=O)C(=Cc2ccc(N3CCOCC3)o2)C(=O)N1`, the activation is 2.33% (inactive).

As for `COC(=O)C1=C(c2ccc(F)cc2OCc2ccccc2)C[C@@H]2CC[C@H]1N2C(=O)NCc1ccc(OC)c(OC)c1`, the activation was 154% (active).

For the molecule `CN1C[C@H](CO)C=C2c3cccc4[nH]cc(c34)C[C@H]21`, the activation is -3.89% (inactive).

As for `CN1CCN(c2ccc(/C=C3\C(=O)NC(=S)N(c4cccc(Br)c4)C3=O)o2)CC1`, the activation was 4.38% (inactive).

For the molecule `CN1C(=O)C(=Cc2ccc(N3CCOCC3)o2)C(=O)N(C)C1=S`, the activation was 10.3% (inactive).

For the molecule `CN1CCc2cc3c(c4c2C1Cc1ccccc1-4)OCO3` (configuration not stated), the activation is 13.5% (active).

For the molecule `Cc1cccc(-n2c(O)c(/C=C/C=Nc3ccccc3)c(=O)[nH]c2=O)c1`, the activation was 414% (active).

For the molecule `Cn1cc(C=C(C#N)C#N)c2ccccc21`, the activation is 69.5% (active).

Consider `COc1ccccc1N1C(=O)NC(=O)/C(=C/c2ccc3c4c(cccc24)CC3)C1=O`, for which the activation is 2.54% (inactive).

`CCCCCCC(=O)N/N=C/c1c(O)n(CCc2ccccc2)c(=O)[nH]c1=O`: the activation is -0.94% (inactive).

With `C=CCn1c(O)c(C=NC2CCN(Cc3ccccc3)CC2)c(=O)[nH]c1=O`, the activation was 6.93% (inactive).

`Nc1ccc2ccc3cccc[n+]3c2c1`: the activation is 11.7% (active).

Turning to `C=CCN1C(=O)/C(=C\c2ccc(N3CCOCC3)o2)C(=O)NC1=S`, the activation was 4% (inactive).

On to `Cc1cc(C=C(C#N)C#N)ccc1N1CCCC1`, for which the activation is 13% (active).

In the case of `O=c1[nH]c(O)c(/C=C2\C=Nc3ccc(OCc4ccccc4)cc32)c(=O)[nH]1`, the activation is 8.62% (inactive).

For `CCN1C(=O)C(=Cc2ccc(N3CCOCC3)o2)C(=O)N(CC)C1=S`, the activation is 7.34% (inactive).

With `O=C1NC(=O)N(c2ccc3c(c2)OCO3)C(=O)/C1=C\c1ccc(N2CCCCC2)o1`, the activation is -1.01% (inactive).

For the molecule `O=Cc1c(C(=O)O)n(Cc2ccc(Cl)cc2)c2ccccc12`, the activation was 7.27% (inactive).

Regarding `CNS(=O)(=O)c1ccc(N=Cc2c(O)n(-c3ccccc3)c(=O)[nH]c2=O)cc1`, the activation is 37.6% (active).

On to `COCCNC(=O)c1c(N)n(Cc2ccco2)c2nc3ccccc3nc12`, for which the activation was 16.3% (active).

Turning to `O=C1NC(=O)C(=Cc2cn(CCOc3ccc4c(c3)OCO4)c3ccccc23)C(=O)N1`, the activation was 12.6% (active).

On to `CC1=C[C@@H]2c3cccc4[nH]cc(c34)C[C@H]2N(C)C1`, for which the activation was 50% (active).

On to `CCN(CC)c1ccc(/C=C/[N+](=O)[O-])cc1`, for which the activation is 19.8% (active).

`CCC(CO)NC(=O)C1C=C2c3cccc4[nH]cc(c34)CC2N(C)C1` (configuration not stated): the activation was 9.84% (inactive).

Consider `CCCCn1c(O)c(C(=O)/C=C/c2c[nH]c3ccccc23)c(=O)[nH]c1=O`, for which the activation is 14.8% (active).

With `CCc1ccccc1N1C(=O)/C(=C/c2ccc(N3CCN(C)CC3)o2)C(=O)NC1=S`, the activation was 1030% (active).

For `Cn1c(O)c(/C=C/C=Nc2ccccc2)c(=O)n(C)c1=S`, the activation was 21.7% (active).

Turning to `CC1=NCCc2c1[nH]c1cc(O)ccc21`, the activation is 5.4% (inactive).

Turning to `O=C(CN1CCN(c2ccccc2F)CC1)Nc1cccnc1Cl`, the activation is 27.1% (active).

For `CCCCn1c(O)c(/C=C/C=Nc2ccccc2)c(=O)[nH]c1=O`, the activation was 10% (inactive).

Take `CCN(CC)c1ccc(/C=N/c2sc3c(c2C#N)C2CCN3CC2)c(O)c1`: the activation is 7.45% (inactive).

As to `COc1ccc(OC)c(-n2c(O)c(C=NCCN3CCNCC3)c(=O)[nH]c2=S)c1`, the activation is 27.9% (active).

As to `CCOCCCNC(=O)C1c2cc(OC)c(OC)cc2C(=O)N2CCCCC12` (configuration not stated), the activation is 2.74% (inactive).

As to `COC(=O)C1=C(c2cccc(OC)c2OC)C[C@@H]2CC[C@H]1N2C(=O)NCCCOC(C)C`, the activation was 5.72% (inactive).

`O=c1[nH]c(=S)n(-c2ccc(Br)cc2)c(O)c1C=Nc1ccc(N2CCOCC2)cc1`: the activation was 6.9% (inactive).

For the molecule `Cc1cccc(N2C(=O)NC(=O)/C(=C\c3ccc4c(c3)CCCN4Cc3ccccc3)C2=O)c1`, the activation was 4.9% (inactive).

As to `CN1C(=O)C(=Cc2ccc(N3CCCCCC3)o2)C(=O)N(C)C1=S`, the activation was 94.7% (active).

As to `NC(=O)c1c(NC(=O)c2ccc(S(=O)(=O)N(CCCl)CCCl)cc2)sc2c1CCCCC2`, the activation was 14.1% (active).

Regarding `Cc1ccc(-n2c(O)c(/C=C/C=Nc3ccccc3)c(=O)[nH]c2=O)cc1`, the activation is 26.4% (active).

As for `CN1/C(=C\C=C2C(=O)NC(=S)NC2=O)C(C)(C)c2ccccc21`, the activation is 10.4% (inactive).
